From ChEMBL document CHEMBL5696444 (Nat Commun, 2017)

Key:
[1] = target: Mast/stem cell growth factor receptor Kit (Homo sapiens) (UniProt P10721); assay: Inhibition of KIT (unknown origin) at 100 nM in the presence of ATP by Kinome scan method relative to control
[2] = target: Serine/threonine-protein kinase Chk2 (Homo sapiens) (UniProt O96017); assay: Inhibition of CHEK2 (unknown origin) at 1000 nM in the presence of ATP by Kinome scan method relative to control
[3] = target: Ephrin type-A receptor 5 (Homo sapiens) (UniProt P54756); assay: Inhibition of EPHA5 (unknown origin) at 1000 nM in the presence of ATP by Kinome scan method relative to control
Ephrin type-A receptor 5 (Homo sapiens), sequence (P54756 whole entry): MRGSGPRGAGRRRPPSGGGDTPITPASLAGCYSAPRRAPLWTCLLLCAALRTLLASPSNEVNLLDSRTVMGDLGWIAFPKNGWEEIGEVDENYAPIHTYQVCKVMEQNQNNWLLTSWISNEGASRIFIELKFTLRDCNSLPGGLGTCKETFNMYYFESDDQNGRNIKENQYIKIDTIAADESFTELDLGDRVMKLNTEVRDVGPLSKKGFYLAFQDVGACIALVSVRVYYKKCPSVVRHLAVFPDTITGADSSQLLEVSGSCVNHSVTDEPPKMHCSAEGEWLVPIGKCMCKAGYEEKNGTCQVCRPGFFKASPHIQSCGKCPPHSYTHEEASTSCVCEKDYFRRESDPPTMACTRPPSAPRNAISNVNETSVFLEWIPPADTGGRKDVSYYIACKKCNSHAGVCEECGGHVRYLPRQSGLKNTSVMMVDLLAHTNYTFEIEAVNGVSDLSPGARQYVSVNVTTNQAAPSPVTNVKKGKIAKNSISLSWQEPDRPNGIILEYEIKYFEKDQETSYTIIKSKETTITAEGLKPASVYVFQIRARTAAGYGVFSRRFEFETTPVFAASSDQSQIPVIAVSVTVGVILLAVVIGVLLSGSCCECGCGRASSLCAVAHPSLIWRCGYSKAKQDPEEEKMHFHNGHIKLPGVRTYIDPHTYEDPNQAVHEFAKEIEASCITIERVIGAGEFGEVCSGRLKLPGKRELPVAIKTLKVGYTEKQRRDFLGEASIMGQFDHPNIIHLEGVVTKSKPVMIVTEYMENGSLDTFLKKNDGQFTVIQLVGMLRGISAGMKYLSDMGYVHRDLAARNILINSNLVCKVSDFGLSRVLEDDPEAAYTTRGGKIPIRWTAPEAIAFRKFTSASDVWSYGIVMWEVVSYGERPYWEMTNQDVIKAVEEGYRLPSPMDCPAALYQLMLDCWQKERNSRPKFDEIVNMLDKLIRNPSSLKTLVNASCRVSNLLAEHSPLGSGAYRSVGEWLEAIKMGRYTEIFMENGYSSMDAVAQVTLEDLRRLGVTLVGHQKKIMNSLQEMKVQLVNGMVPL

HCT-116 [4] = assay: Induction of apoptosis in human HCT-116 cells assessed as early apoptosis at 10 uM incubated for > 6 hrs by annexin V/PI staining based analysis (Rvb=3.29%); type: functional
[5] = target: Tyrosine-protein kinase JAK2 (Homo sapiens) (UniProt O60674); assay: Inhibition of JAK2 (unknown origin) at 100 nM in the presence of ATP by Kinome scan method relative to control
HCT-116 [6] = assay: Induction of apoptosis in human HCT-116 cells assessed as early apoptosis at 1 uM incubated for > 6 hrs by annexin V/PI staining based analysis (Rvb=3.29%); type: functional
HCT-116 [7] = assay: Induction of cell cycle arrest in human HCT-116 cells assessed as S phase at 10 uM incubated for 6 hrs by flow cytometry analysis (Rvb=39.3%); type: functional
[8] = target: Mitogen-activated protein kinase 3 (Homo sapiens) (UniProt P27361); assay: Inhibition of MAPK3 (unknown origin) at 100 nM in the presence of ATP by Kinome scan method relative to control
Mitogen-activated protein kinase 3 (Homo sapiens), sequence (P27361 whole entry): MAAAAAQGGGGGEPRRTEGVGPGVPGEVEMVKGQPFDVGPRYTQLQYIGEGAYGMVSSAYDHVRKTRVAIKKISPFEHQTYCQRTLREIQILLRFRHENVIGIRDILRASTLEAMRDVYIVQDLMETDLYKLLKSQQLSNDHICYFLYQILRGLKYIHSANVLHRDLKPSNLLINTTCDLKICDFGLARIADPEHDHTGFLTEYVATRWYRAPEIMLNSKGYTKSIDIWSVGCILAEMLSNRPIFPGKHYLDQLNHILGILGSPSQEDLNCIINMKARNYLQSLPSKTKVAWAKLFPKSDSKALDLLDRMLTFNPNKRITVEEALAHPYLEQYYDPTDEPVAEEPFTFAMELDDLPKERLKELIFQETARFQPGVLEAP

HCT-116 [9] = assay: Induction of cell cycle arrest in human HCT-116 cells assessed as G2/M phase at 10 uM incubated for 24 hrs by flow cytometry analysis (Rvb=17.9%); type: functional
HCT-116 [10] = assay: Induction of cell cycle arrest in human HCT-116 cells assessed as S phase at 0.5 uM incubated for 24 hrs by flow cytometry analysis (Rvb=46.4%); type: functional
[11] = target: Serine/threonine-protein kinase pim-1 (Homo sapiens) (UniProt P11309); assay: Inhibition of PIM1 (unknown origin) at 100 nM in the presence of ATP by Kinome scan method relative to control
Serine/threonine-protein kinase pim-1 (Homo sapiens), sequence (P11309 whole entry, looked up): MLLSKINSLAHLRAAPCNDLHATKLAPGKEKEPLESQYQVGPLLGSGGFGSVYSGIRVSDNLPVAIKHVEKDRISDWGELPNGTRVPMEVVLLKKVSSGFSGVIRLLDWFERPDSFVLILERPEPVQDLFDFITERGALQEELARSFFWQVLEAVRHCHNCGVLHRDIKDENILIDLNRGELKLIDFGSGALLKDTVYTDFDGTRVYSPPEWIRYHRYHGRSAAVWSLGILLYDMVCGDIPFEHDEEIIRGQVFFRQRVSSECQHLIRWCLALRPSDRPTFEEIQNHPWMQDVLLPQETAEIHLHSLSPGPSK

[12] = target: Protein kinase C alpha type (Homo sapiens) (UniProt P17252); assay: Inhibition of PRKCA (unknown origin) at 1000 nM in the presence of ATP by Kinome scan method relative to control
[13] = target: Ephrin type-A receptor 1 (Homo sapiens) (UniProt P21709); assay: Inhibition of EPHA1 (unknown origin) at 100 nM in the presence of ATP by Kinome scan method relative to control
[14] = target: Dual specificity protein kinase CLK1 (Homo sapiens) (UniProt P49759); assay: Inhibition of CLK (unknown origin) in human HCT-116 cells assessed as induction in alternative splicing effect in CDC6-RARA level incubated for 6 hrs by RT-PCR analysis; type: cell-based; conditions: dose 0.2-5 µM
Dual specificity protein kinase CLK1 (Homo sapiens), sequence (P49759 whole entry, looked up, canonical isoform): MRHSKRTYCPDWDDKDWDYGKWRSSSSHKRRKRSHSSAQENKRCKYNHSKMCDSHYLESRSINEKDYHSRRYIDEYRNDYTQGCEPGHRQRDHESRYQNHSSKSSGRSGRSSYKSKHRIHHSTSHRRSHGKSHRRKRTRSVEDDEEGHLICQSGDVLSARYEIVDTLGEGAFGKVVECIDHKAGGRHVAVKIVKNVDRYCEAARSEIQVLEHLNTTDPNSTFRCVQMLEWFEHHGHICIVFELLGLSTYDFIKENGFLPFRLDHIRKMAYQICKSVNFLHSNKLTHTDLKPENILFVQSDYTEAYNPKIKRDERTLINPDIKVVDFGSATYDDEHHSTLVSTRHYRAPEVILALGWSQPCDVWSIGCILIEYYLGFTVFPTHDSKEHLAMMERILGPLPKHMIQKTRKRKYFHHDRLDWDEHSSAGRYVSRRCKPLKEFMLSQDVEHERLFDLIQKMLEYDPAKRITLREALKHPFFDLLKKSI
Outline: (§1)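 Cells exposed to graded T3 concentrations for 6 h (chosen to avoid cytotoxicity), with a DMSO vehicle control. Total RNA was reverse-transcribed with oligo-dT primers. Targeted splice or conjoined-gene products were quantified by real-time qPCR or by targeted next-generation sequencing. Conjoined-gene isoform expression was normalized to a sequenced housekeeping gene.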

HCT-116 [15] = assay: Induction of cell cycle arrest in human HCT-116 cells assessed as G0/G1 phase at 0.1 uM incubated for 6 hrs by flow cytometry analysis (Rvb=35.0%); type: functional
[16] = target: Dual specificity protein kinase CLK1 (Homo sapiens) (UniProt P49759); assay: Inhibition of CLK (unknown origin) in human 184-hTERT cells assessed as induction in alternative splicing effect in RBM25-PSEN1 level incubated for 6 hrs by RT-PCR analysis; type: cell-based; conditions: dose 0.2-5 µM; outline: as §1
[17] = target: Dual specificity tyrosine-phosphorylation-regulated kinase 1B (Homo sapiens, UniProt Q9Y463); assay: Inhibition of DYRK1B (unknown origin) using ULight-MBP peptide as substrate incubated for 10 mins in presence of ATP incubated for 45 mins by LANCE Ultra kinase assay
[18] = target: SRSF protein kinase 2 (Homo sapiens) (UniProt P78362); assay: Inhibition of SRPK2 (unknown origin) at 123 nM in the presence of ATP by Kinome scan method relative to control; conditions: time > 6.0 hrs
SRSF protein kinase 2 (Homo sapiens), sequence (P78362 whole entry, looked up): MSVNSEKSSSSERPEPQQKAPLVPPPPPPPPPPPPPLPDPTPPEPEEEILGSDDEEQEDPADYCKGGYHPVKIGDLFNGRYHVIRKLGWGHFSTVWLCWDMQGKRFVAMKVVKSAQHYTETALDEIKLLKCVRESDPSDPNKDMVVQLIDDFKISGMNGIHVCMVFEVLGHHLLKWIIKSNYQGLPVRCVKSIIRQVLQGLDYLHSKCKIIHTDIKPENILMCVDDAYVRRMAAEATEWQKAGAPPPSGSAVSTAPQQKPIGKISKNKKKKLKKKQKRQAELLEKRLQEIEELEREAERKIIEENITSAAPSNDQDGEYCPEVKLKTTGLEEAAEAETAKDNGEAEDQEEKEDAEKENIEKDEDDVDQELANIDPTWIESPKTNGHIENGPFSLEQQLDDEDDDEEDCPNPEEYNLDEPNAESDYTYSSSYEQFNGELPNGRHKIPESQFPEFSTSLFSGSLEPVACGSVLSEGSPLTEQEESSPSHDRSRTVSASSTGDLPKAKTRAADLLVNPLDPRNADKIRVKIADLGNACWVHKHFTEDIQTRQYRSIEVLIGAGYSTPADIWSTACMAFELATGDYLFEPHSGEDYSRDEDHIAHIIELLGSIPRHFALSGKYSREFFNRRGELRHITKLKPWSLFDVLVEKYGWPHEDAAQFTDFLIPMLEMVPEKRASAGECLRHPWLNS

[19] = target: Serine/threonine-protein kinase B-raf (Homo sapiens) (UniProt P15056); assay: Inhibition of BRAF (unknown origin) at 1000 nM in the presence of ATP by Kinome scan method relative to control
Serine/threonine-protein kinase B-raf (Homo sapiens), sequence (P15056 whole entry): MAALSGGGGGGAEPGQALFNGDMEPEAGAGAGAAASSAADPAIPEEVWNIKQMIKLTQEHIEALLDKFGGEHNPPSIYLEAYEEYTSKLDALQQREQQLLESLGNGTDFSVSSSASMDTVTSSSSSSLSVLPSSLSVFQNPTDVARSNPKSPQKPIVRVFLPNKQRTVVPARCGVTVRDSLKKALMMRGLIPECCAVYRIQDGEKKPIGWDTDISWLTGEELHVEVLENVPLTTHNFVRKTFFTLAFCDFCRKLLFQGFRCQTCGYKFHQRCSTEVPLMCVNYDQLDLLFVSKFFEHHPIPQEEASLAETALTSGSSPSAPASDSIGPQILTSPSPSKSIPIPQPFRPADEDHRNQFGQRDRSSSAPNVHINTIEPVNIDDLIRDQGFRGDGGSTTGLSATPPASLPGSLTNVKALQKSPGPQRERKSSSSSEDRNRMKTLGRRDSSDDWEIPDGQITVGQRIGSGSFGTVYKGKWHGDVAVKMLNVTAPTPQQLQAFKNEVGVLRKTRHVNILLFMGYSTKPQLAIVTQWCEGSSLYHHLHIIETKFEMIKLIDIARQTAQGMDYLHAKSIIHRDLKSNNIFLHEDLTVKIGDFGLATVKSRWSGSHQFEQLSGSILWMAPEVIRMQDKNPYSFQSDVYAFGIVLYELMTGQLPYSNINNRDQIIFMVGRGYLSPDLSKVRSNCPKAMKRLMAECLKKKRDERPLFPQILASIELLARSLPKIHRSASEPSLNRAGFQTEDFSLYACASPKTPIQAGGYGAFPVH

[20] = target: Homeodomain-interacting protein kinase 2 (Homo sapiens) (UniProt Q9H2X6); assay: Inhibition of HIPK2 (unknown origin) at 100 nM in the presence of ATP by Kinome scan method relative to control
Homeodomain-interacting protein kinase 2 (Homo sapiens), sequence (Q9H2X6 whole entry, looked up): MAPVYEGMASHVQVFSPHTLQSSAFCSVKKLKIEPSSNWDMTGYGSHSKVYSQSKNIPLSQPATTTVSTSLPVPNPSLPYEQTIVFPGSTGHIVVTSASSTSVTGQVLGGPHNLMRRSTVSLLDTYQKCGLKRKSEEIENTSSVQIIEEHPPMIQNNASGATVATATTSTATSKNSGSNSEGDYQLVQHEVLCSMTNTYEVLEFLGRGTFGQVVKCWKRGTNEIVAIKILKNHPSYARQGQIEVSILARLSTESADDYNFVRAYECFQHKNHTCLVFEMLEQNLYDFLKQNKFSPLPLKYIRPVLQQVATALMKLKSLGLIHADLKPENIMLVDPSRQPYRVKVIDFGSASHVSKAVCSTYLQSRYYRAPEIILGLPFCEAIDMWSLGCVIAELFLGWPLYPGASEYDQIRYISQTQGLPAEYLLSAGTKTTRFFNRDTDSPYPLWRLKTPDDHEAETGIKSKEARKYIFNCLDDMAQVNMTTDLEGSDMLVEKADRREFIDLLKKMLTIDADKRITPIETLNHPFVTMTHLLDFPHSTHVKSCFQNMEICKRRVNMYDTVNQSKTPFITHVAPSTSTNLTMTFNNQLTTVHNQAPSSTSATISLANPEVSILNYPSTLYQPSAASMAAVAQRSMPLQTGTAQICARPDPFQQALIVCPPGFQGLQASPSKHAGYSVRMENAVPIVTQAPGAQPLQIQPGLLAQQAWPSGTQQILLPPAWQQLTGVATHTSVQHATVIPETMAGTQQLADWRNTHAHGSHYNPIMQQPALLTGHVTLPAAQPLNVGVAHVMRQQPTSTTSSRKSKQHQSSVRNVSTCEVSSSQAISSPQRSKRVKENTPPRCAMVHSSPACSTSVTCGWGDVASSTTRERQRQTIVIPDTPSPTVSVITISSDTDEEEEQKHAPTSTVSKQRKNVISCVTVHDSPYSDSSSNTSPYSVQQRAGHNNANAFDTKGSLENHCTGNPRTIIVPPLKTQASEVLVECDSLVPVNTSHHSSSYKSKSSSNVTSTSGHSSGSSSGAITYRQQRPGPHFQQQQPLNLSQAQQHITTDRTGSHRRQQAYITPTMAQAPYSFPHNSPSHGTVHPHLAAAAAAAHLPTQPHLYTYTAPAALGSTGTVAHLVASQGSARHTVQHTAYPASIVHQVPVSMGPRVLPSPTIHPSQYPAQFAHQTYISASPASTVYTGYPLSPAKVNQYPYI

HCT-116 [21] = assay: Induction of apoptosis in human HCT-116 cells assessed as necrosis cells at 10 uM incubated for > 6 hrs by annexin V/PI staining based analysis (Rvb=0.55%); type: functional
HCT-116 [22] = assay: Induction of cell cycle arrest in human HCT-116 cells assessed as G2/M phase at 1 uM incubated for 6 hrs by flow cytometry analysis (Rvb=25.8%); type: functional
HCT-116 [23] = assay: Induction of apoptosis in human HCT-116 cells assessed as viable cells at 0.5 uM incubated for > 6 hrs by annexin V/PI staining based analysis (Rvb=90.04%); type: functional; conditions: read-out: Activity
[24] = target: Dual specificity tyrosine-phosphorylation-regulated kinase 1A (Homo sapiens, UniProt Q13627); assay: Inhibition of DYRK1A (unknown origin) using ULight-MBP peptide as substrate incubated for 10 mins in presence of ATP incubated for 45 mins by LANCE Ultra kinase assay
[25] = target: Dual specificity protein kinase CLK1 (Homo sapiens) (UniProt P49759); assay: Inhibition of CLK (unknown origin) in human HCT-116 cells assessed as induction in alternative splicing effect in RBM25-PSEN1 level incubated for 6 hrs by RT-PCR analysis; type: cell-based; conditions: dose 0.2-5 µM; outline: as §1
[26] = target: Dual specificity protein kinase CLK1 (Homo sapiens) (UniProt P49759); assay: Inhibition of CLK (unknown origin) in human HCT-116 cells assessed as induction in alternative splicing effect in S6K canonical isoform incubated for 6 hrs by RT-PCR analysis; type: cell-based; conditions: dose 0.2-5 µM; outline: as §1
[27] = target: Proto-oncogene tyrosine-protein kinase ROS (Homo sapiens) (UniProt P08922); assay: Inhibition of ROS1 (unknown origin) at 100 nM in the presence of ATP by Kinome scan method relative to control
[28] = target: 3-phosphoinositide-dependent protein kinase 1 (PDPK1) (Homo sapiens) (UniProt O15530); assay: Inhibition of PDK1 Direct (unknown origin) at 100 nM in the presence of ATP by Kinome scan method relative to control
[29] = target: SRSF protein kinase 1 (Homo sapiens) (UniProt Q96SB4); assay: Inhibition of SRPK1 (unknown origin) at 1110 nM in the presence of ATP by Kinome scan method relative to control; conditions: time > 6.0 hrs
[30] = target: Dual specificity tyrosine-phosphorylation-regulated kinase 3 (Homo sapiens) (UniProt O43781); assay: Inhibition of DYRK3 (unknown origin) at 1110 nM in the presence of ATP by Kinome scan method relative to control; conditions: time > 6.0 hrs

inhibition [1]: 11%
inhibition [2]: 24%
inhibition [3]: -5%
inhibition [5]: -7%
inhibition [8]: 6%
inhibition [11]: 16%
inhibition [12]: 4%
inhibition [13]: -2%
inhibition [14]: Dose-Dependent Effect
inhibition [16]: Dose-Dependent Effect
IC50 [17]: 230 nM
inhibition [18]: 2%
inhibition [19]: 17%
inhibition [20]: -4%
IC50 [24]: 260 nM
inhibition [25]: Dose-Dependent Effect
inhibition [26]: Dose-Dependent Effect
inhibition [27]: -4%
inhibition [28]: -1%
inhibition [29]: -3%
inhibition [30]: 4%
SMILES: CN1CCN(C(=O)C(C)(C)c2ccc(C(=O)Nc3cn4cc(-c5ccncc5)ccc4n3)cc2)CC1 [T3-CLK]
Activity (HCT-116 [4]): 3.7%
Activity (HCT-116 [6]): 3.4%
Activity (HCT-116 [7]): 45.3%
Activity (HCT-116 [9]): 37.7%
Activity (HCT-116 [10]): 20.5%
Activity (HCT-116 [15]): 24%
Activity (HCT-116 [21]): 0.86%
Activity (HCT-116 [22]): 34.6%
viability at 0.5 µM (HCT-116 [23]): 89.4%
